MrgX1 antagonist – antagonists of human MrgX1 receptor, primary screen, HEK293 cells, Fluo-4 calcium flux; Mas-related G-protein coupled receptor member X1 (Homo sapiens), Q96LB2; BAM8-22 antagonism; active compounds read low; B-score at 10 µM; hit rate 1.3% among 310,000;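 active = calcium-response B-score plate-corrected more than 3 library SD below zero, starting fluorescence within 5 deviations, no agonist response on first addition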;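 also: peak minus trough fluorescence over baseline after final BAM8-22 challenge near maximal dose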
Target sequence (Q96LB2 whole entry, looked up): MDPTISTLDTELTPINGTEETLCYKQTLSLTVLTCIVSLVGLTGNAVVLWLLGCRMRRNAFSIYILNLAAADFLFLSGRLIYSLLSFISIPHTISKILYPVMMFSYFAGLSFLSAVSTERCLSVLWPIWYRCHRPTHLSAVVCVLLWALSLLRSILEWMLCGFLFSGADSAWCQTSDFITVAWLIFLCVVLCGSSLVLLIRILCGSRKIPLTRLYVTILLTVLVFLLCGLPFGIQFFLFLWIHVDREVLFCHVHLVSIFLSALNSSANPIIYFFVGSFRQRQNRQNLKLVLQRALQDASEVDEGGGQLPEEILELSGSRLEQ
MrgX1 allo act – positive allosteric modulators of MrgX1, primary screen, HEK293 cells, Fluo-4 calcium flux; Mas-related G-protein coupled receptor member X1 (Homo sapiens), Q96LB2; FDSS; active compounds read high; B-score at 10 µM; hit rate 0.63% among 310,000; AID 588675, 2011;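 active = plate-corrected calcium response at least 3 library SD above typical, normal starting fluorescence, not activating the receptor alone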;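 also: compound read alongside a low EC10 to EC30 dose of BAM8-22 agonist; peak minus trough fluorescence over baseline measured at the second addition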
MrgX1 ag – agonists of human MrgX1 receptor, primary screen, HEK293 cells, Fluo-4 calcium flux; hit rate 0.44% among 310,000; Fluo-4 calcium fluorescence, agonist mode; active compounds read high; AID 588627, 2011; Mas-related G-protein coupled receptor member X1 (Homo sapiens), Q96LB2; B-score at 10 µM;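 active = calcium response B-score plate-corrected fluorescence ratio at least 3 library SD, with starting fluorescence B-score inside 5 SD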
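System: HEK293 cells stably expressing human MrgX1 receptor; Dosing: test compound in the initial addition of three; Schedule: overnight plating, then 30 min 37 °C plus 30 min room-temperature dye loading; Detection: kinetic calcium dye fluorescence, Fluo-4 NW; Controls: per-plate positive and negative controls for Z′ factor.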
RGS4 act – RGS4 potentiators or activators, primary screen, cell-based, HEK293 M3R inducible RGS4, calcium flux; hit rate 0.92% among 310,000; carbachol calcium flux Fluo4; active compounds read low; AID 463111, 2010; B-score at 10 µM;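 active = B-score of the integrated calcium signal more than 4 SD below the library mean, with starting fluorescence not abnormally high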;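 also: negative B-score means reduced calcium response which marks RGS4 activation or potentiation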
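Assay system: HEK293 FlpIn-TREx cells, stable M3R, doxycycline-inducible RGS4 / Probe or stimulus: carbachol, ECmax concentration / Times: overnight RGS4 induction, 30 min dye load 37 °C, 20 min compound RT / Signal: kinetic calcium fluorescence imaging with Fluo4-AM dye, 2 µM / Measure: Agonist-evoked peak-minus-minimum fluorescence over baseline, integrated ratio, B score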
RGS4 inh – RGS4 inhibitors, primary screen, cell-based, HEK293 M3R inducible RGS4, calcium flux; Fluo-4 calcium flux; active compounds read high; triggered by carbachol at its EC20; AID 463165, 2010; hit rate 0.45% among 310,000; B-score at 10 µM; Regulator of G-protein signaling 4 (Homo sapiens), P49798;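 active = B-score, a plate-corrected calcium signal, over three deviations above library mean, with baseline fluorescence within five deviations of library mean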;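 also: RGS4 expression induced by doxycycline in cells with stable M3 receptor; B-score is computed from the integrated fluorescence ratio over baseline after carbachol; higher B-score means a larger calcium signal and so more RGS4 inhibition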
Target sequence (P49798 whole entry, looked up): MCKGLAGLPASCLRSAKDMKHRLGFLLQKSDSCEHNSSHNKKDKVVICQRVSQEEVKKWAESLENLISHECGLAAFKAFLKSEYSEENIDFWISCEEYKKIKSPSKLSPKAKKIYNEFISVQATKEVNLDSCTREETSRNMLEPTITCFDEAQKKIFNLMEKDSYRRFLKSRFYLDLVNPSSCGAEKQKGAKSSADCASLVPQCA
RGS4 block valid – enhanced carbachol calcium response, M3R/RGS4 cells, RGS4 inhibitor project, cell-based, validation screen, HEK293 M3R/RGS4, calcium flux | shares compounds with RGS4 inh | carbachol calcium Fluo-4 fluorescence; carbachol added at its EC20; 0 = buffer wells, 100 = carbachol control | calcium response, % at 10 µM | hit rate 65% among 1,700;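 active = duplicate-averaged calcium response above the buffer-only control mean plus 5 SD of those controls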;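 also: integrated fluorescence ratio F max minus min over baseline F0; higher response in RGS4-induced cells means RGS4 inhibition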
RGS4 uninduced – carbachol calcium response in non-induced M3R cells, confirmation, counter-screen for RGS4 inhibitor project, cell-based, HEK293 M3R; hit rate 20% among 1,900; carbachol calcium Fluo-4; submaximal (EC20) carbachol stimulus; buffer wells 0%, carbachol control wells 100%; activity (percent), % at 10 µM; shares compounds with RGS4 inh; call rule not given here;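 also: RGS4 induction absent so cells express M3R without RGS4; higher means more calcium signal and flags a non-specific hit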
M3R basal Ca ctr – signal in non-induced cells without carbachol, RGS4 inhibitor counter-screen. shares compounds with RGS4 inh. HEK293 M3R/RGS4 non-induced, Fluo-4 calcium, no carbachol; normalised: buffer wells 0%, carbachol wells 100%. calcium response (agonist-mode artifact), % at 10 µM. hit rate 22% among 1,900;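 active = duplicate-averaged calcium rise in uninduced cells above buffer wells' mean plus 5 SD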
MrgX1 ag reconf – MrgX1 receptor agonists, duplicate retest, confirmation, HEK293 cells, Fluo-4 calcium flux. activation, % at 10 µM. AID 602412, 2012. Fluo-4 calcium fluorescence, FDSS. shares compounds with MrgX1 ag. hit rate 78% among 600;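 active = calcium signal rise, corrected for plate position, at least 3 library SD high, with starting brightness within 5 such deviations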
HEK293 Ca flux – nonspecific calcium signal in parental HEK293, confirmation, counter-screen for MrgX1 antagonist project, parental HEK293 cells, Fluo-4 calcium flux; shares compounds with MrgX1 antagonist; Fluo-4 calcium fluorescence, FDSS; fluorescence ratio F(max-min)/F0 at 10 µM; hit rate 2% among 4,000; AID 624111, 2012;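 active = duplicate-averaged calcium fluorescence ratio at least three times the standard deviation of buffer wells, a nonspecific response in parental cells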
HEK293 Ca counter – calcium response in parental HEK293 cells, primary screen, counter-screen for MrgX1 allosteric activator project, cell-based, Fluo-4 calcium flux, duplicate. shares compounds with MrgX1 antagonist. Fluo-4 fluorescence ratio; active compounds read high. fluorescence ratio F(max-min)/F0 at 10 µM. hit rate 0.4% among 4,000. AID 624114, 2012;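 active = calcium fluorescence ratio, averaged over duplicates, at least 3 SD of the buffer-well ratio, meaning a nonspecific response in receptor-free cells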;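 also: untransfected parental HEK293 lacking MrgX1 used as counterscreen for MrgX1 allosteric activators; fluorescence change taken during the second addition on a kinetic imager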
HEK293 Ca cntr2 – calcium response in parental HEK293 cells, primary screen, counter-screen for MrgX1 agonist project, cell-based, Fluo-4 calcium flux, duplicate, agonist mode; shares compounds with MrgX1 antagonist; Fluo-4 calcium fluorescence (FDSS); active compounds read high; fluorescence ratio F(max-min)/F0 at 10 µM; hit rate 8.7% among 4,000;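 active = calcium fluorescence ratio at least three times the spread of buffer wells, meaning a non-specific response in parental cells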
Numbers without * were called inactive; i = inactive; . = no result given. Compounds with a hit are over-represented: about 3.5% of the library has one in this group of screens.

SMILES	MrgX1 antagonist	MrgX1 allo act	MrgX1 ag	RGS4 act	RGS4 inh	RGS4 block valid	RGS4 uninduced	M3R basal Ca ctr	others
O=C(NC(=S)NNC(=O)c1ccccc1O)c1ccc([N+](=O)[O-])cc1	i	i	i	i	i	.	.	.
O=C1[C@H]2[C@@H](C(=O)N1c1cc(Cl)cc(Cl)c1)[C@]1(C(=O)Nc3ccccc31)N1CCC[C@@H]21	i	i	i	i	5.2*	i	i	i
Cc1ccc(S(=O)(=O)CCC(=O)c2ccc(O)cc2O)cc1	i	i	30*	i	24*	62%*	46%*	i	MrgX1 ag reconf=127%*;HEK293 Ca flux=i;HEK293 Ca counter=i;HEK293 Ca cntr2=i
Cc1ccc(Sc2nnc(-c3ccccc3)cc2C#N)cc1	i	i	i	i	i	.	.	.
O=C(CCN1CCCCC1)c1ccc2c(c1)OCCO2	i	i	i	i	i	i	i	i
CC1=NN(c2ccc(C)c(C)c2)C(=O)C1C(c1cccc(O)c1)C1C(=O)N(c2ccc(C)c(C)c2)N=C1C (stereo unspecified)	i	i	i	i	15*	14%*	i	i
COc1ccc(-c2sc3ccc(OC)cc3c2C#CCCO)cc1	i	i	i	i	i	i	i	i
Cc1nn(C)cc1C1C2=C(CC(C)(C)CC2=O)N(c2ccccc2)C2=C1C(=O)CC(C)(C)C2	i	i	i	i	i	.	.	.
CCN=C1S/C(=C\c2ccc(-c3cccc(C(=O)O)c3)o2)C(=O)N1CC	i	i	i	i	i	.	.	.
N#CC1(Nc2cccc(Br)c2)C(=O)Nc2ccccc21 (stereo unspecified)	i	i	54*	i	10*	44%*	30%*	76%*	MrgX1 ag reconf=195%*;HEK293 Ca flux=i;HEK293 Ca counter=i;HEK293 Ca cntr2=49*
C[N+](C)(C)C/C=C1/COCO1	i	i	67*	-9.1*	7.3*	14%*	i	386%*	MrgX1 ag reconf=328%*;HEK293 Ca flux=i;HEK293 Ca counter=i;HEK293 Ca cntr2=67*
COCCN1CCN(C(=O)C2CCC(=O)N(CCc3cccc(F)c3)C2)CC1 (stereo unspecified)	i	i	i	i	i	.	.	.
COc1nc(Nc2cccc(C)c2)nc(N2CCCCC2)n1	i	i	i	i	i	i	i	i
CNc1nc2c(N)ncnc2n1[C@H]1O[C@@H](CO)[C@H](O)[C@@H]1O	i	i	i	i	6.8*	13%*	36%*	i
C=CCNc1nnc(SC2CC(=O)N(c3ccc(OC)cc3)C2=O)s1 (stereo unspecified)	i	i	i	i	5.7*	9.0%*	i	i
CCN(C(=O)Cc1c(C(=O)O)n(C)c2ccccc12)c1cccc(C)c1	i	i	i	i	i	i	i	i
COC(=O)C1CCN(Cc2cc(=O)oc3cc(OC)ccc23)CC1	i	i	i	i	4.8*	21%*	i	i
Cc1ccc(S(=O)(=O)N2[C@@H](c3ccc(Cl)cc3)C(C(=O)O)=CC[C@H]2c2cccs2)cc1	i	i	i	.	.	.	.	.
COc1ccc(CCC(=O)OCC(=O)c2cccc(OC)c2)cc1	i	i	i	i	i	.	.	.
COc1ccc(C)cc1S(=O)(=O)N1CCCC(N2CCOCC2)C1 (stereo unspecified)	i	i	i	i	i	.	.	.
CCOC(=O)N1CCN(Cc2ccc3ccccc3c2)CC1	i	i	i	i	i	.	.	.
CC(C(=O)Nc1ccc(O)cc1C(=O)O)N1C(=O)/C(=C\c2cccs2)SC1=S (stereo unspecified)	i	i	i	i	i	.	.	.
COc1cc(C2C(C#N)=C(N)Oc3cc(N(C)C)ccc32)cc2c1OCO2 (stereo unspecified)	i	i	94*	i	i	i	i	108%*	MrgX1 ag reconf=273%*;HEK293 Ca flux=i;HEK293 Ca counter=i;HEK293 Ca cntr2=86*
COc1ccc(C(C[N+](=O)[O-])c2c(C)cc3ccccn23)c(OC)c1 (stereo unspecified)	i	i	41*	i	13*	i	i	i
CCOC(=O)C(=O)C1=C(N2CCOCC2)/C(=C\c2ccc(F)cc2)CC1	i	i	27*	i	7.7*	7.0%*	i	21%*	MrgX1 ag reconf=220%*;HEK293 Ca flux=i;HEK293 Ca counter=i;HEK293 Ca cntr2=45*
CC(=O)Nc1ccc2c(c1)CCCC2	i	i	i	i	i	.	.	.
COCCCNC(=S)N(CCCN(C)C)Cc1cc2cc3c(cc2[nH]c1=O)OCCO3	i	i	i	i	i	i	i	i
COc1ccc(CCNC(=O)/C=C/c2ccc3ccccc3n2)cc1OC	i	i	i	i	13*	34%*	32%*	i
CCN(Cc1ccccc1)S(=O)(=O)c1ccc(C(=O)N(CCCN(C)C)c2nc3cc(C)cc(C)c3s2)cc1	i	i	i	i	i	.	.	.

Screens deposited in PubChem by Johns Hopkins Ion Channel Center.
